GPR7 antag: human neuropeptides B/W receptor 1 antagonism | P48145 | GPR7-expressing cells, fluorescence antagonist assay | inhibition, % at 4.4 µM | 290,000 compounds, 1.1% hits; in the data active means inhibition above about 16%, passing the limit was not always enough;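 further: cells stimulated with the agonist NPW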
Target sequence (P48145 whole entry, looked up): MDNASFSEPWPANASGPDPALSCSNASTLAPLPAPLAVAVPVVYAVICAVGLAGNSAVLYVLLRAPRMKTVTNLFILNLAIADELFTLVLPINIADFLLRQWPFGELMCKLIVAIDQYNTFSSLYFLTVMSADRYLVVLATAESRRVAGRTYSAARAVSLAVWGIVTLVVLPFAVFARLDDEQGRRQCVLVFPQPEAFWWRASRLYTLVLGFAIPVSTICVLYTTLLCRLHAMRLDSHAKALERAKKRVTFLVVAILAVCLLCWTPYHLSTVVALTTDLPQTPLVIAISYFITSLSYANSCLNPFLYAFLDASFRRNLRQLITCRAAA
TAAR1 antagonist: antagonists of human TAAR1. Q96RJ0. inhibition, % at 3 µM. CHO RD-HGA16 TAAR1, Fluo-8 calcium fluorescence, antagonist. 360,000 compounds, 1.5% hits;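 active means inhibition above a per-plate cutoff, the mean inhibition of test compounds on that plate plus 3 SD, cut at about 49% in these data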
Target sequence (Q96RJ0 whole entry, looked up): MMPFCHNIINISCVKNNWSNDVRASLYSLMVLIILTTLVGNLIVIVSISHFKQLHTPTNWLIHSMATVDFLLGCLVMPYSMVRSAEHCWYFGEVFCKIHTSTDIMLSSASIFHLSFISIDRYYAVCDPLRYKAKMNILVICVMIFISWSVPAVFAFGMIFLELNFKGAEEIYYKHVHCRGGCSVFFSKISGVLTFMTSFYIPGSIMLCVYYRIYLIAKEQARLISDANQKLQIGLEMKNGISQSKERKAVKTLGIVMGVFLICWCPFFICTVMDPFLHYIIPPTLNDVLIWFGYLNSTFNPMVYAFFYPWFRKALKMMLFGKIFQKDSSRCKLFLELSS
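Material: RD-HGA16 CHO cells with stable hTAAR1 and Gα16; Dosing: single nominal final test compound concentration of 3 µM; Schedule: seeding 17-24 h prior, 75-min 37 °C, 30-min RT dye loading; Detection: kinetic Fluo-8 calcium fluorescence measurement; Measure: % inhibition from peak post-agonist over basal fluorescence ratio; Benchmarks: vehicle and agonist controls.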
OX1R antag-1: human HCRTR1 antagonism | O43613 | CHO/OX1R cells, Fluo-8 calcium fluorescence, orexin A | inhibition, % at 5 µM | 330,000 compounds, 0.43% hits;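 active means inhibition above its plate's threshold, mean inhibition of all tested compounds on the plate plus 3 SD, cut at about 37% in these data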
OX1R antag-2: OX1R (human) antagonism; O43613; 330,000 compounds, 1.8% hits; inhibition, % at 6.6 µM; OX1R-expressing cells, FRET antagonist read-out; in the data active means inhibition mostly above about 38%, no sharp cut-off; inactive means mostly below about 40%
CHO parental Ca: signal in parental CHO cells, OX1R antagonist counter-screen. 330,000 compounds, 0.63% hits. AID 463079. inhibition, % at 5.6 µM. parental CHO-K1, ATP-induced calcium, Fluo-8 fluorescence;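 active means inhibition above that plate's mean sample inhibition plus 3 SD, cut at about 26% in these data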
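Material – parental CHO cells · Reagent – ATP stimulus · Compound – single nominal dose of 5.6 µM per compound · Detection – Fluo-8 fluorescence · Read-out basis – percent inhibition of calcium signal · Controls – ATP-challenged DMSO wells low, unchallenged DMSO wells high · Repeats – no replicates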
TAAR1 ag: human TAAR1 agonism; Q96RJ0; CHO RD-HGA16 TAAR1, Fluo-8 calcium fluorescence; vehicle wells 0%, saturating PEA agonist 100%; activation, % at 3 µM; 360,000 compounds, 0.99% hits; AID 624467;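 active means activation above the mean activation of all test compounds in the run plus 3 SD, cut at about 38% in these data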
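System: CHO-derived RD-HGA16 cells with stable Gα16 and human TAAR1 / Times: 17-24 h plating, Fluo-8 75 min 37 °C, 30 min RT / Technique: calcium-sensitive Fluo-8 signal, excitation 470-495, emission 515-575 nm / Measure: % activation relative to PEA EC100 response / Benchmarks: DMSO and PEA EC100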
Large screens that a line does not name were inactive. Most compounds without a hit are left out; they make up all but 4.6% or so of the library.

CCOC(=O)C1CCCN(C(=S)Nc2cc(C)cc(C)c2)C1 (configuration not stated)	TAAR1 ag 50.4
COc1ccc(OC)c(NC(=O)C(C)SCc2nc3sc(C)c(C)c3c(=O)[nH]2)c1 (configuration not stated)	OX1R antag-2 54 (no result: GPR7 antag)
Cc1cc(C)n2nc(Sc3ncccc3[N+](=O)[O-])nc2n1	OX1R antag-2 45.1
CC(O)C(NS(=O)(=O)c1ccc(Cl)cc1)C(=O)OCC(=O)c1c[nH]c2ccccc12 (configuration not stated)	TAAR1 antagonist 58
Cc1cc2oc(=O)cc(CN3CCN(Cc4ccc5c(c4)OCO5)CC3)c2cc1C	CHO parental Ca 100.4
CC(=O)Nc1cc2nn(-c3ccccc3)nc2cc1C	none
O=C(c1cccs1)N1CCN(Cc2nc(-c3ccccc3)no2)CC1	none (no result: GPR7 antag, OX1R antag-1, OX1R antag-2, CHO parental Ca)
Cn1nc(C(C)(C)C)cc1C(=O)NCc1ccc(N2CCCC2=O)cc1	CHO parental Ca 37
COC(=O)c1c(-c2ccc(OC)cc2)c2c(c3c4cc(OC)ccc4n(C(=O)c4ccccc4)c13)C(=O)N(C)C2	none (no result: GPR7 antag, OX1R antag-1, OX1R antag-2, CHO parental Ca)
Cc1csc2c(N3CCN(C(=O)Nc4ccc(Cl)c(Cl)c4)CC3)ncnc12	OX1R antag-1 43
CC1(C(=O)NCc2ccccc2)CSCC(=O)N1CC(F)(F)F (configuration not stated)	none (no result: GPR7 antag, OX1R antag-1, OX1R antag-2, CHO parental Ca)
O=C(NCC1CCCN1S(=O)(=O)c1ccccc1)C(=O)NC1CC1 (configuration not stated)	none (no result: GPR7 antag)
C#CCN(Cc1ccco1)C(=O)c1nnc2c3ccccc3n(S(=O)(=O)c3ccc(C)cc3)c2n1	none (no result: GPR7 antag, OX1R antag-1, OX1R antag-2, CHO parental Ca)
CC(C)NC(=O)c1sc2nc3c(c(-c4cccs4)c2c1N)CN(C)CC3	OX1R antag-2 60
COC(=O)N/N=C/c1c(C)c(C(=O)c2ccc(F)cc2)n2ccccc12	none
CCSc1nnc2c(n1)[nH]c1c(C)cccc12	OX1R antag-2 40.2
COC(=O)Cc1nnn2c1[C@H](C)[C@H](c1cccc(OC)c1OC)OCC2	none (no result: GPR7 antag, OX1R antag-1, OX1R antag-2, CHO parental Ca)
Cc1ccc(S(=O)(=O)N2CCCc3nc(-c4ccccc4)ccc32)cc1	none (no result: GPR7 antag, OX1R antag-1, OX1R antag-2, CHO parental Ca)
CCCCCC/C(C)=C1/SC(=S)NC1=O	OX1R antag-2 45.0
CCC(C)N=Cc1c(Nc2ccccc2)nc2c(C)cccn2c1=O (configuration not stated)	none
CN(C)CCCN(C(=O)CCOc1ccccc1)c1nc2c(F)cccc2s1	none (no result: OX1R antag-1, OX1R antag-2, CHO parental Ca)
COc1ccc(NC(=O)Nc2cc(C)cc(C)c2)cn1	none
O=C(c1ccco1)N1CCN(Cc2cc(=O)c(OCc3ccc([N+](=O)[O-])cc3)co2)CC1	OX1R antag-2 38.8 (no result: GPR7 antag)
CCCc1ccc(Oc2c(-c3ccc(O)c(C)c3O)n[nH]c2C)cc1	CHO parental Ca 28.7
C[C@@H]1CN([C@@H](C)CO)S(=O)(=O)c2ccc(-c3ccc(C#N)cc3)cc2O[C@@H]1CN(C)Cc1ccccn1	TAAR1 antagonist 56 (no result: GPR7 antag, OX1R antag-1, OX1R antag-2, CHO parental Ca)
O=C(CCC(=O)c1cccs1)OCc1ccc([N+](=O)[O-])cc1	none (no result: GPR7 antag)
Cc1ccc(S(=O)(=O)NCc2ccncc2)cc1C	OX1R antag-1 40.9, CHO parental Ca 32.6
CN(C)c1ncnc2sc(-c3ccccc3)cc12	OX1R antag-2 64
CCN(C1CCCCC1)S(=O)(=O)c1ccc(S(=O)(=O)NCc2ccncc2)cc1	GPR7 antag 20.8
CCOC(=O)C1CCCN(S(=O)(=O)c2ccc(S(=O)(=O)N(CC)CC)cc2)C1 (configuration not stated)	OX1R antag-1 47.5, CHO parental Ca 51.1
O=c1c(/C=N/O)c(Nc2ccccc2)nc2ccccn12	OX1R antag-2 73
COc1cccc(-c2nc(-c3ccccn3)no2)c1OC	none
CN1OC[C@@H]2CN3C(=NCCc4ccccc4)Sc4ccccc4[C@@H]3C[C@@H]21	none (no result: GPR7 antag, OX1R antag-1, OX1R antag-2, CHO parental Ca)
CC(C)(C)S(=O)N1Cc2cc(C(=O)NCc3ccc4c(c3)OCO4)nc(-c3cccc(-c4cc5ccccc5o4)c3)c2[C@@H]1CCO (some centres not stated)	none (no result: GPR7 antag, OX1R antag-1, OX1R antag-2, CHO parental Ca)
CC1=NNC(=O)/C1=C\c1cn(-c2ccccc2)nc1-c1cccs1	TAAR1 antagonist 86.1, OX1R antag-1 72.8, CHO parental Ca 62.7
COc1ccc2c(c1)Cc1sc(NC(=O)c3ccco3)nc1-2	OX1R antag-2 65
CC1CCCCN1CCNC(=O)C1CCCN(S(=O)(=O)c2cccc3nsnc23)C1 (configuration not stated)	OX1R antag-2 46
Cc1ccc(-n2cc(CNCCCn3ccnc3C)c(-c3ccc(F)cc3)n2)cc1	none
CCCCC(O)(CCCC)C(=O)N/N=C(\C)c1ccc(Cl)cc1	GPR7 antag 20
C=CCN1C(=O)c2n[nH]c(C)c2C1c1ccc(C)cc1 (configuration not stated)	none (no result: GPR7 antag, OX1R antag-1, OX1R antag-2, CHO parental Ca)
CC(=O)Nc1cccc(C(=O)/C=C/c2ccc(Br)cc2)c1	GPR7 antag 20.4
COC(=O)C1=C(C)N(C)C(=NCc2ccc(OC)cc2)NC1c1ccc(C(F)(F)F)cc1 (configuration not stated)	none (no result: GPR7 antag, OX1R antag-1, OX1R antag-2, CHO parental Ca)
O=C(/C=C/c1ccc(Cl)c([N+](=O)[O-])c1)Nc1cccc(NC(=O)c2ccco2)c1	TAAR1 antagonist 69, OX1R antag-2 58
CN(C)CCCN(C(=O)CCc1ccccc1)c1nc2c(F)cccc2s1	GPR7 antag 21
COC(=O)N/N=C(\C)c1cccs1	none
O=C(Nc1cccc(C(=O)O)c1)/C(=C/c1cccc([N+](=O)[O-])c1)NC(=O)c1cccc(Br)c1	none (no result: GPR7 antag)
Cc1[nH]c2ccccc2c1/C=N/NC(N)=S	none
Cc1ccccc1NC(=O)c1cc2ccccc2o1	none
C=CCn1c(SCC(=O)Nc2ccc3c(c2)OCO3)nnc1-c1cc(Br)ccc1O	OX1R antag-2 65
COc1cccc(CNC(=O)c2ccc(S(=O)(=O)N3CCCC3)cc2)c1	none
O=C(COc1ccccc1)NC(=S)Nc1ccc2c3c(cccc13)CC2	none
O=C(O)COc1ccccc1C1C2C(=O)N(c3ccc(F)cc3)C(=O)C2ON1c1ccccc1 (configuration not stated)	none
O=C1c2ccccc2C(=O)N1c1nccs1	none (no result: GPR7 antag, OX1R antag-1, OX1R antag-2, CHO parental Ca)
O=c1c2ccccc2[nH]c(=S)n1C1CCCCC1	TAAR1 ag 40.4
COc1ccc(-c2cc(C3CCN(c4ccc(C(C)=O)cc4[N+](=O)[O-])CC3)[nH]n2)cc1	CHO parental Ca 50
O=C1Cn2nnc(-c3ccccc3)c2C2c3cc(Br)ccc3CCN12 (configuration not stated)	none (no result: GPR7 antag, OX1R antag-1, OX1R antag-2, CHO parental Ca)
CN(NS(=O)(=O)c1ccc(Cl)cc1)c1nc(C(F)(F)F)nc2ccccc12	OX1R antag-2 55
Cc1ccc(NC(=O)c2cc3c(CO)cnc(C)c3oc2=Nc2cccc(C(N)=O)c2)cc1	none
Cc1cccc(C(=O)NNC(=O)C2CCCCC2)c1O	none (no result: GPR7 antag, OX1R antag-1, OX1R antag-2, CHO parental Ca)
Cc1nn(-c2ccccc2)c(C)c1/C=N/n1c(-c2ccc(Cl)cc2)n[nH]c1=S	none
COc1cc(S(=O)(=O)NCc2ccncc2)ccc1Br	CHO parental Ca 30.8
